bCat KO growth – beta-catenin-lacking colon tumor cell growth suppression; HCT116 beta-catenin knockout viability, CellTiter-Glo, 60 h; hits give low values; viability, % at 10 µM; actives 1.5% (n = 140,000);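 active = viability at or under a set limit, the compound median less 4 SD, cut at about 6% in these data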;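 also: 0% = Hyamine 1622 control at 20 µM and 100% = untreated cell control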
HUVEC inhibit – blocks proliferation of human endothelial cells | HUVEC proliferation, CellTiter-Glo luminescence, 72 h; hits give low values | viability, % at 10 µM (by protocol) | AID 648 | actives 1.1% (n = 86,000);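 active = viability at or below 30%; inactive = viability above 30%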;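 also: 100% = median luminescence of DMSO-only cell control wells on each plate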
Fibroblast inh – blocks proliferation of human lung fibroblasts | viability, % at 10 µM | actives 1.1% (n = 85,000) | LL 47 human lung fibroblast viability, ATP luminescence; hits give low values | AID 719;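 active = viability at or below 50% in the single dose screen; inactive = viability above 50%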;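 also: compound exposure lasted 72 h before the ATP readout; 100% = median luminescence of untreated cell-only wells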
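test system = LL 47 human lung fibroblasts | amount = 1,150 fibroblasts seeded per well | medium = 15% FBS in IMEM | times = overnight cell rest, 72 h compound treatment at 37 °C | measured by = CellTiter-Glo luminescence measuring cellular ATP | read-out = viability percentage against median untreated-cell control | benchmarks = cell-only wells, no compound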
H69AR growth 86K – growth inhibitors of human H69AR lung tumor cells. H69AR lung tumor viability, ATP luminescence, 72 h; hits give low values. viability, % at 10 µM. actives 6% (n = 85,000). AID 598;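 active = viability at or below 40%; inactive = viability above 40%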;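 also: multidrug resistant small cell line overexpressing MRP-1 efflux transporter; 100% = mean luminescence of untreated control wells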
PTEN del growth – PTEN-deleted cell growth suppression; HCT116 PTEN-null viability, CellTiter-Glo, 60 h; hits give low values; viability, % at 10 µM; actives 1.2% (n = 140,000);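 active = viability at or below a set limit, 4 SD under the median of all tested compounds, cut at about 3.7% in these data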;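 also: PTEN knockout HCT116 line with beta catenin targeted HCT116 as companion control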
An asterisk follows results filed as active; . = no result given. This excerpt belongs to a sample that is enriched for hits.

SMILES	bCat KO growth	HUVEC inhibit	Fibroblast inh	H69AR growth 86K	PTEN del growth
CCOc1ccc(C2=Nn3c(nnc3-c3ccccn3)SC2)cc1	83	95	94	30*	91
CC(C)CNC(=O)c1ccc(Cl)c(N)c1	92	.	.	.	98
O=C(O)c1sccc1SCc1ccc(Cl)cc1Cl	102	.	.	.	102
CCOC(=O)N/N=C\c1ccc([N+](=O)[O-])o1	20	103	94	79	26
Cc1ccc(-n2c(SCC(=O)Nc3cc(C)on3)nc3c([nH]c4ccccc43)c2=O)cc1	79	78	89	17*	60
Cn1nc(-c2ccc(C(=O)Nc3cccc(Cl)c3)cc2)c2ccccc2c1=O	97	41	52	4.3*	95
COc1ccc(NC(=O)c2cc(CN3C(=O)c4ccccc4C3=O)ccc2OC)cn1	94	62	.	17*	86
C=CC(=O)NCCCc1cc(C(C)(C)C)c(O)c(C(C)(C)C)c1	85	.	.	.	75
CCCn1c(CCC(=O)Nc2ccccc2Cc2ccccc2)nc2cc(S(=O)(=O)N3CCOCC3)ccc21	63	107	90	39*	70
S=C(Nc1cccc(Cl)c1Cl)Nn1cnnc1	92	.	.	.	97
N#CC1(C#N)[C@@H](C(=O)C23CC4CC(CC(C4)C2)C3)C12CCOCC2	95	.	.	.	107
c1ccc2c(c1)CCCC2C1=NCCN1 (stereo not drawn)	0.8*	107	101	100	0.8*
CCN(CC)c1ccc(NC(=O)c2ccco2)c(C)c1	92	109	106	97	95
CC(C)=CCC/C(C)=C/CCC(C)NCCN1CCNCC1 (stereo not drawn)	1.8*	61	14*	52	1.8*
O=C(NCC1CCCO1)c1ccc(COc2ccccc2Br)cc1 (stereo not drawn)	94	.	.	.	77
COc1cc(/C=C2/C(=O)c3cccc([N+](=O)[O-])c3C2=O)c(Br)cc1O	7	.	.	.	10
Cc1ccc(-c2nn(C)c(=O)c3ccccc23)cc1CO	93	.	.	.	99
COc1cc(CNc2cc(C)ccc2C)cc(OC)c1OC	82	89	92	62	83
Cc1cc(NC(=O)CSc2nc(CC(C)(C)C)nc3c2c(=O)n(C)c(=O)n3C)no1	82	111	103	62	77
O=S1(=O)C=C(Sc2nc3cc(Cl)ccc3o2)c2ccccc21	1.6*	.	.	.	1.6*
COc1ccc(C(=NNc2ccccc2C(=O)O)c2ccc(OC)cc2)cc1	92	.	.	.	79
COc1ccccc1CC(=O)Nc1ccc(-c2noc(COc3ccc(Br)cc3)n2)cc1	93	86	83	19*	93
COCCCNC(=O)c1cc2c(=O)n(C)c3ccccc3c2n1C	70	70	101	24*	63
CCOC(=O)c1sc(NC(=O)CSc2nnnn2-c2ccccc2)nc1C	99	82	99	72	101
COC(=O)CC/C(O)=C1\C(=O)CC(C)(C)CC1=Nc1ccccc1OC	104	93	94	29*	85
SMILES	bCat KO growth	HUVEC inhibit	Fibroblast inh	H69AR growth 86K	PTEN del growth
O=C(Oc1cccc2cccnc12)c1cccc(N2C(=O)C3C4CCC(C4)C3C2=O)c1 (stereo not drawn)	4.5*	.	.	.	2.1*
CCOC(=O)N1CCC(NC(=O)c2cc(C)c3c(C)nn(-c4ccccc4)c3n2)CC1	100	85	95	22*	104
Cn1c(=O)c2c(nc(N3CCN(Cc4ccccc4)CC3)n2CC(=O)c2ccccc2)n(C)c1=O	.	92	93	32*	.
C=C(C)COc1ccc(-c2n[nH]c(C)c2-c2ccc(OC)cc2)c(O)c1	1.3*	11*	33*	14*	1.4*
O=C(C1COc2ccccc2O1)N1CCN(c2ccccc2)CC1 (stereo not drawn)	99	106	96	101	94
CCOc1ccccc1N1CCN(C(=O)CCCc2nc3ccccc3s2)CC1	85	.	.	.	74
COc1ccc(S(=O)(=O)NCCc2nnc3ccc(SCC(=O)Nc4nc(C)cs4)nn23)cc1	97	.	.	.	101
N#C/C(=C/c1ccc(N2CCCCCC2)o1)c1ccc(Cl)cc1	52	105	48*	101	64
CCCc1cc2c(=O)c(-c3ccc4c(c3)OCCO4)coc2cc1OC(=O)c1ccco1	72	74	86	40*	72
O=C(CSCCSCC(=O)c1ccco1)c1ccco1	101	87	94	85	104
Cc1ccnc(NC(=S)NC(=O)/C=C/c2ccco2)c1	19	64	72	26*	24
CCOC(=O)c1c(C)sc2c1N(C(C)=O)c1cc(Cl)ccc1S2	77	108	85	82	71
O=[N+]([O-])/C=C/c1c(OCc2ccccc2)ccc2ccccc12	1.9*	27*	7.6*	2.8*	2.5*
CCn1c(=O)cc(SCC(=O)Nc2ccc(OC)c(OC)c2)c2ccccc21	70	86	102	78	83
O=C(C1c2ccccc2Oc2ccccc21)N1CCN(c2ccc(Cl)cc2)CC1	43	82	87	39*	38
C=CCn1c(Cc2ccc(OC)cc2)nnc1SCc1nc2ccccc2c(=O)[nH]1	84	89	102	98	96
Cc1ccc2nc(N(CCCN(C)C)C(=O)CCc3ccccc3)sc2c1	2.4*	.	.	.	1.5*
Cc1ccc(-c2nc(N)sc2CC(=O)OCC(=O)NCC2CCCO2)cc1 (stereo not drawn)	99	.	.	.	94
Cc1c(C(=O)Nc2ccc(F)cc2)oc2ccc(S(=O)(=O)N3CCC4(CC3)OCCO4)cc12	47	67	90	33*	39
O=C(CSc1nnc(-c2cccnc2)n1-c1ccccc1)Nc1ccccc1	86	97	101	85	101
Cc1cccc(-n2c(SCC(=O)N3CC(=O)Nc4ccccc43)nc3ccccc3c2=O)c1C	50	.	.	.	36
CCC(=O)Nc1nonc1-c1nc2ccccc2n1Cc1ccc(Cl)c(Cl)c1	.	38	85	16*	.
COc1ccc(C(=O)CSc2nc3ccc([N+](=O)[O-])cc3[nH]2)cc1	85	.	.	.	78
Cc1cccc(NC(=O)c2ccc([N+](=O)[O-])s2)c1C	2.9*	.	.	.	2.2*
CCOC(=O)c1ccc(NC(=O)C(C)N2C(=O)c3ccccc3C2=O)cc1 (stereo not drawn)	103	101	108	93	102
Cc1cc(C)c2nc(C(F)(F)F)nc(NCCCN3CCOCC3)c2c1	23	6.4*	51	8.9*	38
O=C/C(=C\Nc1ccc(Cl)cn1)c1nc2ccccc2o1	90	80	105	93	87
CN(c1cccc(NC(=O)CN(c2ccc(C34CC5CC(CC(C5)C3)C4)cc2)S(C)(=O)=O)c1)S(C)(=O)=O	1.9*	.	.	.	2.0*
CCc1cc(-c2n[nH]c(C)c2Oc2ccc(C(C)C)cc2)c(O)cc1O	54	2.5*	74	1.1*	61

Source: PubChem BioAssay (SRMLSC)
